Source: ChEMBL document CHEMBL2434842, “Approaches to protozoan drug discovery: phenotypic screening” (J Med Chem, 2013)
Counter-ions that a name gives are not always drawn.

Assays:
[1] = system: Trypanosoma brucei brucei; experiment: Trypanocidal activity against Trypanosoma brucei brucei by Alamar Blue assay; type: functional, organism-based
[2] = system: Trypanosoma brucei brucei; experiment: Antitrypanosomal activity against bloodstream form of Trypanosoma brucei brucei 427 after 3 days by Alamar Blue assay; type: functional, organism-based; details: Trypanosoma brucei, 427, 72 h
[3] = system: Plasmodium falciparum; experiment: Antimalarial activity against early (1 to 3) gametocytic stage of Plasmodium falciparum after 72 hrs by image-based HTS assay; type: functional, organism-based
Method in brief: (§1)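 P. falciparum early (I–III) or late (IV–V) gametocytes from the authors' large-scale synchronized culture. Exposed to compound in dose response for 72 h. Activity read in an image-based assay. IC50 from duplicate or triplicate points, n ≥ 2, reported as mean ± SD.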

[4] = system: Plasmodium falciparum; experiment: Antimalarial activity against late (4 to 5) gametocytic stage of Plasmodium falciparum after 72 hrs by image-based HTS assay; type: functional, organism-based; method in brief: as §1
[5] = system: Plasmodium falciparum; experiment: Antimalarial activity against asexual stage of Plasmodium falciparum 3D7 after 72 hrs by image-based HTS assay; type: functional, organism-based; details: 3D7, 72 h
[6] = system: Plasmodium falciparum; experiment: Antimalarial activity against late (4 to 5) gametocytic stage of Plasmodium falciparum at 100 uM after 72 hrs by image-based HTS assay relative to control; type: functional
Method in brief: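 Image-based assay on late-stage (IV–V) P. falciparum gametocytes taken from large-scale production of pure synchronized gametocytes. Compound exposure was 72 h in dose response, with duplicate or triplicate points per concentration and n ≥ 2 independent runs.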

[7] = Selectivity ratio of cytotoxic activity against mouse NIH/3T3 cells to antitrypanosomal activity against amastigote stage of Trypanosoma cruzi
[8] = system: Trypanosoma cruzi; experiment: Antitrypanosomal activity against amastigote stage of Trypanosoma cruzi infected in mouse NIH/3T3 cells after 48 hrs by Hoechst staining assay; type: functional, organism-based; details: NIH3T3, 48 h
[9] = system: Plasmodium falciparum; experiment: Antimalarial activity against late (4 to 5) gametocytic stage of Plasmodium falciparum at 120 uM after 72 hrs by image-based HTS assay relative to control; type: functional
[10] = system: Plasmodium falciparum; experiment: Antimalarial activity against early (1 to 3) gametocytic stage of Plasmodium falciparum at 120 uM after 72 hrs by image-based HTS assay relative to control; type: functional

Question: Which results are given for `O=C1c2c(O)ccc(O)c2C(=O)c2c(NCCNCCO)ccc(NCCNCCO)c21` [MITOXANTRONE HYDROCHLORIDE]?
Answer: IC50 [1]: 1 µM; IC50 [2]: 0.0024 µM

Question: What does the source list for `CCN(CC)Cc1cc(Nc2ccnc3cc(Cl)ccc23)ccc1O`?
Answer: IC50 [3]: 0.159 µM; IC50 [4]: 4.49 µM; IC50 [5]: 0.028 µM

Question: With `CO[C@@]12[C@H](COC(N)=O)C3=C(C(=O)C(C)=C(N)C3=O)N1C[C@@H]1N[C@@H]12` [MITOMYCIN] as the compound, how does the IC50 [1] read?
Answer: 1 µM

Question: For `CCN(CC)CCCC(C)Nc1ccnc2cc(Cl)ccc12` (stereo unspecified) [CHLOROQUINE], which inhibition at 100 µM [6] is on record?
Answer: 100%

Question: For `CC(=O)N1CCN(c2ccc(OCC3COC(Cn4ccnc4)(c4ccc(Cl)cc4Cl)O3)cc2)CC1` (stereo unspecified) [KETOCONAZOLE], which selectivity ratio ([7]; NIH/3T3 cells) is on record?
Answer: > 853

Question: What about the IC50 [8] of the same compound?
Answer: 0.0227 µM

Question: Which selectivity ratio ([7]; nih/3t3) does the source give for `Clc1ccc(CO/N=C(\Cn2ccnc2)c2ccc(Cl)cc2Cl)c(Cl)c1` [OXICONAZOLE NITRATE] here?
Answer: > 46.3

Question: What about the IC50 [8] of the same compound?
Answer: 0.388 µM

Question: For `CC[C@]1(O)C[C@H]2CN(CCc3c([nH]c4ccccc34)[C@@](C(=O)OC)(c3cc4c(cc3OC)N(C=O)[C@H]3[C@@](O)(C(=O)OC)[C@H](OC(C)=O)[C@]5(CC)C=CCN6CC[C@]43[C@@H]65)C2)C1` [VINCRISTINE], which IC50 [2] is on record?
Answer: 0.03 µM

Question: Which IC50 [3] does the source give for `COc1cc(NC(C)CCCN)c2ncccc2c1` (stereo unspecified) [PRIMAQUINE] here?
Answer: 5.86 µM

Question: And the inhibition at 120 µM [9]?
Answer: 40%

Question: And the IC50 [5]?
Answer: 6.09 µM

Question: Which IC50 [1] does the source give for `CC(=O)O[C@H]1C(=O)[C@@]2(C)[C@H]([C@H](OC(=O)c3ccccc3)[C@]3(O)C[C@H](OC(=O)[C@H](O)[C@@H](NC(=O)c4ccccc4)c4ccccc4)C(C)=C1C3(C)C)[C@]1(OC(C)=O)CO[C@@H]1C[C@@H]2O` [PACLITAXEL] here?
Answer: 1 µM

Question: With `COc1ccc(C[C@H](N)C(=O)N[C@H]2[C@@H](O)[C@H](n3cnc4c(N(C)C)ncnc43)O[C@@H]2CO)cc1` [PUROMYCIN] as the compound, how does the IC50 [3] read?
Answer: 0.137 µM

Question: What about the IC50 [4] of the same compound?
Answer: 0.046 µM

Question: What about the IC50 [5] of the same compound?
Answer: 0.064 µM

Question: For `C[C@H]1[C@@H](O)O[C@@H]2O[C@@]3(C)CC[C@H]4[C@H](C)CC[C@@H]1[C@@]24OO3` [ARTENIMOL], which IC50 [5] is on record?
Answer: 0.0007 µM

Question: For `CC[C@]1(O)C[C@@H]2CN(CCc3c([nH]c4ccccc34)[C@@](C(=O)OC)(c3cc4c(cc3OC)N(C)[C@H]3[C@@](O)(C(=O)OC)[C@H](OC(C)=O)[C@]5(CC)C=CCN6CC[C@]43[C@@H]65)C2)C1` [VINBLASTINE], which IC50 [2] is on record?
Answer: 0.094 µM

Question: Which results are given for `CCc1nc(N)nc(N)c1-c1ccc(Cl)cc1` [PYRIMETHAMINE]?
Answer: inhibition at 120 µM [10]: 40%; inhibition at 120 µM [9]: 100%; IC50 [5]: 0.014 µM

Question: For `C/C=C/C[C@@H](C)[C@@H](O)[C@H]1C(=O)N[C@@H](CC)C(=O)N(C)CC(=O)N(C)[C@@H](CC(C)C)C(=O)N[C@@H](C(C)C)C(=O)N(C)[C@@H](CC(C)C)C(=O)N[C@@H](C)C(=O)N[C@H](C)C(=O)N(C)[C@@H](CC(C)C)C(=O)N(C)[C@@H](CC(C)C)C(=O)N(C)[C@@H](C(C)C)C(=O)N1C` [CYCLOSPORINE], which IC50 [2] is on record?
Answer: 0.00114 µM

Question: For `N#C/C(=C1/SCC(c2ccccc2Cl)S1)n1ccnc1` (stereo unspecified) [LANOCONAZOLE], which selectivity ratio ([7]; NIH/3T3 cells) is on record?
Answer: 306

Question: What about the IC50 [8] of the same compound?
Answer: 0.0671 µM

Question: What does the source list for `COc1ccc2nc3cc(Cl)ccc3c(Nc3cc(CN4CCCC4)c(O)c(CN4CCCC4)c3)c2n1` [PYRONARIDINE]?
Answer: IC50 [3]: 0.131 µM; IC50 [4]: 1.3 µM; IC50 [5]: 0.046 µM

Question: Which IC50 [4] does the source give for `C[C@H]1[C@H](OC(=O)CCC(=O)O)O[C@@H]2O[C@@]3(C)CC[C@H]4[C@H](C)CC[C@@H]1[C@@]24OO3` [ARTESUNATE] here?
Answer: 0.00343 µM

Question: Which IC50 [4] does the source give for `CC[C@H](C)[C@H](NC(=O)[C@H]([C@@H](C)CC)N(C)C(C)=O)C(=O)N[C@H](C(=O)N[C@@H](CC(C)C)C(=O)[C@@]1(C)CO1)[C@@H](C)O` [EPOXOMYCIN] here?
Answer: 0.0007 µM

Question: And the IC50 [5]?
Answer: 0.0022 µM

Question: With `Clc1ccc(COC(Cn2ccnc2)c2ccc(Cl)cc2Cl)c(Cl)c1` (stereo unspecified) [MICONAZOLE NITRATE] as the compound, how does the selectivity ratio ([7]; nih/3t3) read?
Answer: > 19.5

Question: What about the IC50 [8] of the same compound?
Answer: 0.826 µM

Question: Which IC50 [3] does the source give for `O[C@@H](c1cc(C(F)(F)F)nc2c(C(F)(F)F)cccc12)[C@H]1CCCCN1` (relative stereo) [(S,R)-MEFLOQUINE] here?
Answer: 0.22 µM

Question: And the IC50 [5]?
Answer: 0.2 µM

Question: Which IC50 [2] does the source give for `CC[C@H](C)C(=O)O[C@H]1CCC=C2C=C[C@H](C)[C@H](CC[C@@H]3C[C@@H](O)CC(=O)O3)[C@H]21` [MEVASTATIN] here?
Answer: 0.94 µM

Question: Which results are given for `C[C@@H](c1ncncc1F)[C@](O)(Cn1cncn1)c1ccc(F)cc1F` [VORICONAZOLE]?
Answer: selectivity ratio ([7]; NIH/3T3 cells): 212; IC50 [8]: 0.0965 µM

Question: With `Clc1ccccc1C(c1ccccc1)(c1ccccc1)n1ccnc1` [CLOTRIMAZOLE] as the compound, how does the selectivity ratio ([7]; NIH/3T3 cells) read?
Answer: > 87.2

Question: What about the IC50 [8] of the same compound?
Answer: 0.187 µM

Question: What does the source list for `c1ccc(-c2ccc(C(c3ccccc3)n3ccnc3)cc2)cc1` (stereo unspecified) [BIFONAZOLE]?
Answer: selectivity ratio ([7]; NIH/3T3 cells): > 91.6; IC50 [8]: 0.204 µM

Question: Which IC50 [4] does the source give for `COc1cc(C)c2c(Oc3cccc(C(F)(F)F)c3)c(OC)cc(NC(C)CCCN)c2n1` (stereo unspecified) [TAFENOQUINE] here?
Answer: 3.37 µM

Question: And the IC50 [5]?
Answer: 1.07 µM
